CHOP UPR activ = apoptotic UPR (CHOP) activation. CHO-CHOP luciferase reporter, luminescence; percent of tunicamycin response over DMSO baseline. activation, % at 10 µM. hit rate 0.34% among 330,000;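 active means at 10 µM dose, activation of 40% or more, normalized to positive control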;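 further: 100% = tunicamycin at 10 µg/mL and 0% = DMSO alone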
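System: CHO CHOP reporter cells. Amount: 500 cells per well. Buffer or medium: F12 medium, 10% FBS. Compound dosing: one dose, 10 µM in 0.5% DMSO. Incubation: 6 h compound exposure at 37 °C after overnight seeding. Technique: Steady-Glo luciferase luminescence. Benchmarks: tunicamycin and DMSO controls.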
Fh CTSL1 inh = counter-screen for PFM18AAP inhibitors: inhibitors of F. hepatica cathepsin L1 | recombinant F. hepatica cathepsin L1, Z-Leu-Arg-MCA fluorescence | inhibition, % at 5.96 µM | hit rate 0.49% among 300,000;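 active means inhibition above the mean of all tested compounds plus 3 SD, set per screening campaign, cut at about 17% in these data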;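 further: 0% = plate median of test compound wells and 100% = 1 µM Z-Phe-Ala-diazomethylketone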
CHOP inh = CHOP inhibition in unfolded protein response. CHO-K1 CHOP-promoter luciferase, tunicamycin-induced, 15-18 h. inhibition, % at 10 µM. hit rate 3.8% among 220,000;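 active means compounds that reduced the stress-induced luciferase reporter signal by more than about 70% of percent inhibition, limit read from the data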;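 further: 0% = tunicamycin plus vehicle and 100% = wells without tunicamycin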
UPR XBP1 act = adaptive UPR (XBP1) activation. CHO-XBP1 luciferase reporter, IRE1-XBP1 UPR activation, luminescence; percent of tunicamycin response, DMSO as zero. activation, % at 20 µM. hit rate 0.33% among 330,000;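 active means versus positive control, 20 µM dose yields 30% or more activation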;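 further: 100% = tunicamycin at 10 µg/mL and 0% = DMSO only wells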
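Material: IRE1-XBP1 luciferase reporter CHO line / Quantity: one thousand reporter cells per well / Buffer or medium: F12 with 10% serum / Compound: 20 µM single concentration, DMSO 1% / Times: 6 h treatment, 37 °C / Detection: Steady-Glo luciferase glow luminescence, 10 min after reagent addition / Benchmarks: tunicamycin high, DMSO low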
UCH37 inh = inhibitors of human deubiquitinating enzyme UCH37 | inhibition, % (no concentration beside the values) | purified proteasome/UCH37, Ub-AMC cleavage fluorescence | AID 588478 | hit rate 0.33% among 330,000;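 active means mean inhibition over replicate wells above about 20%, limit read from the data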;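 further: 0% = compound-free wells with enzyme and 100% = wells lacking proteasome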
Target sequence (Q9Y5K5 whole entry, looked up): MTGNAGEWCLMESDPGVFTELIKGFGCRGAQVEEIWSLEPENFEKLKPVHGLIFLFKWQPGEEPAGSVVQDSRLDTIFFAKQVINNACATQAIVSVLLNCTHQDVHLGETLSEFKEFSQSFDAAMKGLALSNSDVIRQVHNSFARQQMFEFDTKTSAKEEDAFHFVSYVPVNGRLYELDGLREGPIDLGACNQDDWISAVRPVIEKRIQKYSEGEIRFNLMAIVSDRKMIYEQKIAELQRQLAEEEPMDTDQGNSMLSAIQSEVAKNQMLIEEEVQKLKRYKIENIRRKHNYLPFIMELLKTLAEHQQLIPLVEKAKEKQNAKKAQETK
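system = Proteasome-associated human UCH37 deubiquitinase | amount = 0.15 nM proteasome as dispensed | medium = pH 7.4 Tris-HCl (50 mM) with ovalbumin, ATP-MgCl2, DTT | incubation = 30 min preincubation with enzyme, 25 min cleavage at room temperature | detection = AMC fluorescence 355/460 nm | read-out basis = percent inhibition | controls = no-proteasome and no-compound wells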
* hit, by the source's call; / = no result given. This is one part of a sample in which hits are shown more often than they occur.

SMILES	CHOP UPR activ	Fh CTSL1 inh	CHOP inh	UPR XBP1 act	UCH37 inh
O=C(NN=Cc1cccnc1)c1ccc2ccccc2c1O	/	/	/	/	5.1
Cc1cc(C)nc(NN=Cc2ccccc2)n1	/	/	/	/	5.0
CCOC(=O)c1c(C)nc2c(c1-c1ccccc1)C(=O)c1ccccc1-2	2.7	4.3	15.4	8.7	2.7
O=C(Cc1ccccc1Cl)Nc1cccc(S(=O)(=O)N2CCCCCC2)c1	-0.6	/	/	-2.7	2.5
Cc1ccc(C(=O)ON=C2CC3CCC2(C)[C@@]3(C)CBr)cc1 (stereo partly drawn)	/	/	/	/	2.3
O=C1Nc2ccccc2OC1CC(=O)N1CCOCC1 (stereo not drawn)	0.4	-0.5	29.6	-0.5	6.6
COc1ccc(C(=O)NN=C(C)CC(=O)Nc2ccc3c(c2)OCCO3)c(OC)c1	/	/	/	/	-0.2
CC(c1ccco1)N(C(=O)C12CC3(C)CC(C)(CC(C)(C3)C1)C2)c1ccccn1 (stereo not drawn)	-1.3	3.6	86.2*	-1.5	0.1
Cc1ccc(S(=O)(=O)CCSc2cccc(C(=O)Nc3ccccc3C(=O)O)c2)cc1	1.7	-0.1	-4.5	-1.4	24.8*
CCC1C/C(=C/c2ccco2)C(=O)/C(=C/c2ccco2)C1 (stereo not drawn)	/	6.7	85.6*	/	/
O=C1C(=Cc2cccs2)C(=O)c2ccccc21	-0.1	-4.3	26.7	-4.2	8.6
CCc1ccc2c(c1)C(c1ccc([N+](=O)[O-])cc1)=NNC(c1ccc(F)cc1)=N2	5.2	1.9	85.8*	4.3	6.9
Cc1cc(N2CCN(c3ccccc3)CC2)nc(NCc2ccccc2)n1	-0.3	-2.6	87.8*	1.0	3.6
CN=C1SC(CC(=O)Nc2c(C)cccc2C)C(=O)N1N=Cc1cccs1 (stereo not drawn)	/	/	/	/	3.2
CC(=NNC(=O)c1nnn(-c2nonc2N)c1CN(C)c1ccccc1)c1ccc(O)cc1	/	/	/	/	5.3
O=[N+]([O-])c1ccc(/C=N/Nc2nc(-c3ccccc3)c3cc(Br)ccc3n2)o1	4.3	1.3	82.4*	-1.0	/
Cc1oc(=O)c(NC(=O)c2ccccc2)cc1C(=O)c1ccccc1	3.8	34.9*	-7.6	4.8	2.1
Cc1c(C(=O)Nc2ccc(F)c(F)c2)oc2ccc(S(=O)(=O)N3CCCCC3)cc12	4.4	-0.1	75.4*	-1.2	1.1
O=C(CSc1nc2ccccc2[nH]1)NN=Cc1ccco1	/	/	/	/	4.6
COc1cccc(C=NNC(=O)c2cnn(-c3ccccc3)c2N)c1	/	/	/	/	4.2
CC(C)CC(=O)O/N=C1\C(=O)N(Cc2ccc(Cl)cc2)c2ccc([N+](=O)[O-])cc21	0.6	3.8	90.3*	0.6	/
O=c1c2cc(N3CCOCC3)ccc2[nH]c(=S)n1Cc1ccc(Cl)cc1	3.7	-1.8	70.5*	0.4	-31.8
COc1cc(C(=O)NN=C(C)c2ccc(NC(=O)Cc3ccccc3)cc2)ccc1O	/	/	/	/	4.6
CCOC(=O)C1=C(CN2CCC(C)CC2)NC(=O)NC1c1ccc(Cl)cc1 (stereo not drawn)	-2.6	-0.2	87.4*	-3.4	2.2
CCOc1ccc(-c2nc3scc(-c4cccs4)c3c(=O)[nH]2)cc1	-0.7	0.5	73.2*	8.0	-313.1
SMILES	CHOP UPR activ	Fh CTSL1 inh	CHOP inh	UPR XBP1 act	UCH37 inh
O=C(CCCC(=O)Nc1cccc(Br)c1)NN=Cc1cc([N+](=O)[O-])ccc1O	/	/	/	/	10.2
COc1ccc(NC(=O)CSc2ncccc2C(=O)OC(C)C)cc1OC	2.5	-6.5	70.6*	0.8	3.6
Cc1[nH]c(=O)[nH]c(=O)c1C=NNC(=O)[C@@H](N)CC(C)C	/	/	/	/	5.9
COC(CNC(=O)c1ccc2c3c(onc13)-c1ccccc1C2=O)OC	17.4	15.5	-67.7	6.5	20.1*
O=C(CSCc1ccccc1)N1CCN(c2cccc(C(F)(F)F)c2)CC1	0.9	-11.3	84.5*	-6.6	2.0
COc1ccc(C)cc1NC(=O)C(OC(=O)CNC(=O)c1cc(C)cc(C)c1)c1ccccc1 (stereo not drawn)	1.4	-7.3	15.3	1.8	0.3
FC(F)(F)c1cccc(N2CCN(C(=S)NC3CCCC3)CC2)c1	-0.2	1.2	81.0*	1.5	2.6
Cc1cc(C=Nn2cnnc2)c(C)n1-c1ccc(OCc2ccccc2F)cc1	/	/	/	/	2.4
CCOc1ccc(-c2c(C(=O)NN=Cc3ccc(C)cc3)nnn2-c2nonc2N)cc1	/	/	/	/	2.2
Cc1ccc(NC(=O)CCC(=O)NN=Cc2ccco2)c(C)c1	/	/	/	/	3.4
CCOC(=O)c1c(CN2CCN(c3ccccc3)CC2)oc2ccc(O)cc12	0.2	-2.0	81.0*	-2.8	4.7
COc1ccccc1CNC(=O)CC(C)=NNC(=O)Cc1ccc(Cl)cc1	/	/	/	/	1.9
C=CCN1CN(S(=O)(=O)c2cccc(Cl)c2)c2nc3ccccc3nc21	1.9	16.8*	/	1.4	-9.2
CN1C(=O)C(O)(CC(=O)/C=C/C=C/c2ccccc2)c2ccccc21 (stereo not drawn)	1.4	32.5*	14.0	0.6	5.2
Cc1ccc(-c2csc3nc4c5ccccc5c(NCCCN5CCOCC5)nn4c(=O)c23)cc1	3.1	4.6	11.2	6.6	-213.8
O=C(Nc1cccc(Cl)c1)c1ccc(F)c(S(=O)(=O)N2CCN(c3ccccn3)CC2)c1	-1.4	-4.1	74.2*	-0.9	1.6
CCOc1ccc(S(=O)(=O)N(CC(=O)Nc2cc(C)on2)Cc2ccccc2Cl)cc1	-0.8	2.0	73.3*	-2.4	4.7
CC(=NNC(=O)c1ccccc1F)c1cccc(NC(=O)c2ccc(C)cc2)c1	/	/	/	/	3.7
CCC(C)C(NC(=O)C1CCC(C)CC1)C(=O)Nc1cc(OC)ccc1OC (stereo not drawn)	-0.2	0.7	82.0*	-2.3	4.1
Cc1cc2c(N=NC(=O)CCc3ccccc3)c(O)[nH]c2cc1Br	-0.6	-0.5	83.0*	-2.5	5.9
c1cnc(SCCOc2cccc3ccccc23)nc1	1.8	0.9	76.2*	3.2	4.0
CC(=NNC(=O)Nc1ccccc1)c1ccc2ccccc2c1	/	/	/	/	6.0
CC(C)(C)NC(=O)CN(C(=O)Cn1nnc(-c2ccc(Cl)cc2)n1)C1CCN(Cc2ccccc2)CC1	3.6	3.4	71.5*	-1.3	2.2
CC(C)c1ccc(O)c(NC(=O)c2ncn[nH]2)c1	-3.1	16.8*	6.1	-0.2	2.6
Cc1cc(C)c2c(c1)C(=NN=c1sc3ccccc3n1C)C(=O)N2	/	/	/	/	7.1
Cc1ccc(S(=O)(=O)NN=Cc2ccccc2F)cc1[N+](=O)[O-]	/	/	/	/	3.7

Screens from PubChem.
